Assay outcomes as filed in PubChem BioAssay.
Kir21 inh – inhibitors of mouse Kir2.1 inward-rectifier potassium channel. hit rate 0.85% among 310,000. B-score at 10 µM. AID 1672, 2009. HEK293-Kir2.1, FluxOR thallium flux fluorescence; active compounds read low;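 active means fluorescence ratio B-score at or below minus 3 SD of library scores, with starting-brightness B-score within 2 SD, cut at about -4.2 in these data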;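 further: channel flux triggered by added potassium and thallium sulfate stimulus; B-score of peak minus minimum fluorescence over baseline after thallium stimulus; more negative B-score means stronger Kir2.1 block with less thallium influx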
hERG rescue – hERG rescue from dofetilide block, primary screen, cell-based, CHO-hERG, FluxOR thallium flux, dofetilide IC70 | AID 1511, 2009 | activation (rescue from dofetilide block), less the hit threshold, % at 10 µM | dofetilide IC70 present | hit rate 0.51% among 310,000;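 active means activation above the mean of controls blocked by dofetilide plus 5 SD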;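 further: thallium influx through hERG after potassium depolarization seen as dye fluorescence rise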
KCNK3 block – human KCNK3 channel inhibitors, primary screen, CHO cells, FluxOR thallium flux, B-score; Potassium channel subfamily K member 3 (Homo sapiens), O14649; FluxOR fluorescence; active compounds read low; B-score at 10 µM; hit rate 0.84% among 340,000; AID 602410, 2012;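 active means B-score under library mean minus 4 SD, starting fluorescence ratio at most library mean plus 5 SD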;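 further: more negative B-score means stronger inhibition of thallium flux through KCNK3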
Target sequence (O14649 whole entry, looked up): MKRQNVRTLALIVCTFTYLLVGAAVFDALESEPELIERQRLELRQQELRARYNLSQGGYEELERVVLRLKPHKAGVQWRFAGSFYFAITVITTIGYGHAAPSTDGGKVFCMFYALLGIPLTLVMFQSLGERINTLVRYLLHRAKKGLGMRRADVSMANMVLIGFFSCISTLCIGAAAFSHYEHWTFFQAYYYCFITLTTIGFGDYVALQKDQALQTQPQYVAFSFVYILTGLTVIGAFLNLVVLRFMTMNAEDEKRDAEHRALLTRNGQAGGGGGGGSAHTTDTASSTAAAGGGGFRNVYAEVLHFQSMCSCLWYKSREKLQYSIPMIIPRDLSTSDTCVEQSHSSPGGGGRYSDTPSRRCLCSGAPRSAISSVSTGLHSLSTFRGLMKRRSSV
KCNQ1 pot – potentiators or activators of KCNQ1 channel, primary screen, cell-based, thallium flux, high-throughput; AID 2648, 2010; hit rate 0.35% among 310,000; B-score at 10 µM; Potassium voltage-gated channel subfamily KQT member 1 (Homo sapiens), P51787; CHO-K1 KCNQ1, thallium flux FluxOR fluorescence; active compounds read high;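 active means fluorescence ratio B-score, a plate-corrected score, at least three library SD, with initial intensity B-score within 5 SD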
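assay system = KCNQ1-transfected CHO-K1 cells | medium = assay buffer with matched DMSO | probe or stimulus = depolarizing K+/Tl+ stimulus, K2SO4 and Tl2SO4 each 12.5 mM in 5x stock | dosing = single dose | incubation = dye 90 min, compound 20 min, room temperature | detection = kinetic FluxOR fluorescence, 10 s baseline plus 110 s post-stimulus | evaluation = ratio B score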
KCNK9 inh – KCNK9 potassium channel inhibitors, primary screen, HEK293 cells, thallium flux. Potassium channel subfamily K member 9 (Homo sapiens), Q9NPC2. FluxOR thallium flux fluorescence; active compounds read low. B-score at 10 µM. hit rate 1.2% among 310,000. AID 488922, 2010;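 active means ratio B-score over 3 SD below the library mean, with starting fluorescence within 5 SD of its mean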;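 further: negative B-score means less thallium flux so channel inhibition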
KCNQ1 block – inhibitors of human KCNQ1 channel, primary screen, cell-based, thallium flux, high-throughput; hit rate 1.3% among 310,000; AID 2642, 2010; CHO-K1 KCNQ1, FluxOR thallium flux fluorescence; active compounds read high; B-score at 10 µM; Potassium voltage-gated channel subfamily KQT member 1 (Homo sapiens), P51787;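 active means compounds whose thallium flux B-score, printed positive for inhibition, exceeds three library SD while starting fluorescence stays within three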;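 further: channel opened by potassium depolarization with thallium stimulus after 20 min compound exposure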
The depositor's hits bear a star. An excerpt weighted towards active compounds, which were near 3.8% of everything screened.

How did CC(O)CNCCNCc1c(OCc2ccccc2)ccc2ccccc12 (configuration not stated) do in these assays?
Kir21 inh: -4.1; hERG rescue: -14; KCNK3 block: inactive; KCNQ1 pot: inactive; KCNK9 inh: inactive; KCNQ1 block: inactive

How did COc1ccc(CCNC(=O)CSc2ccsc2[N+](=O)[O-])cc1OC do in these assays?
Kir21 inh: -4.5*; hERG rescue: -4; KCNK3 block: inactive; KCNQ1 pot: inactive; KCNK9 inh: inactive; KCNQ1 block: inactive

What do the screens show for `O=c1[nH]c(CN2CCN(c3ccccn3)CC2)nc2c(Br)cc(Br)cc12`?
Kir21 inh: 2.4; hERG rescue: -11; KCNK3 block: inactive; KCNQ1 pot: inactive; KCNK9 inh: inactive; KCNQ1 block: inactive

How did S=c1[nH]c(-c2ccccc2)cn1/N=C/c1cccc2ccccc12 do in these assays?
Kir21 inh: 1.4; hERG rescue: 69*; KCNK3 block: inactive; KCNQ1 pot: 14*; KCNK9 inh: inactive; KCNQ1 block: inactive

How did O=C(N/N=C/c1sc(N2CCOCC2)nc1-c1ccccc1)c1ccc(O)cc1 do in these assays?
Kir21 inh: 0.27; hERG rescue: -12; KCNK3 block: inactive; KCNQ1 pot: inactive; KCNK9 inh: inactive; KCNQ1 block: 7*

How did Cc1ccc(C)c(N2CCN(c3nc4ccccc4c(=O)n3Cc3ccccc3)CC2)c1 do in these assays?
Kir21 inh: 1.6; hERG rescue: -12; KCNK3 block: inactive; KCNQ1 pot: inactive; KCNK9 inh: -7.6*; KCNQ1 block: inactive

What do the screens show for `S=c1[nH]cnc2scc(-c3ccccc3)c12`?
Kir21 inh: -0.58; hERG rescue: 60*; KCNK3 block: inactive; KCNQ1 pot: 18*; KCNK9 inh: inactive; KCNQ1 block: inactive

What do the screens show for `CCN1CCN(C(c2cccs2)C(C)NC(=S)Nc2cc(C)ccc2C)CC1` (configuration not stated)?
Kir21 inh: -5.5*; hERG rescue: -7; KCNK3 block: inactive; KCNQ1 pot: inactive; KCNK9 inh: inactive; KCNQ1 block: inactive

Results for C/C(=N\NC(=O)c1cc2ccccc2cc1O)c1ccc(C)o1 ?
Kir21 inh: -0.01; hERG rescue: 8.9*; KCNK3 block: inactive; KCNQ1 pot: 26*; KCNK9 inh: inactive; KCNQ1 block: inactive

How did Cc1ccc(C(=O)O/N=C(\N)c2ccc(Br)cc2)cc1C do in these assays?
Kir21 inh: 0.35; hERG rescue: 6.4*; KCNK3 block: inactive; KCNQ1 pot: inactive; KCNK9 inh: inactive; KCNQ1 block: inactive

How did COc1cc(/C=C/C(=O)O)cc(S(=O)(=O)Nc2ccc3c(c2)CCC3)c1OC do in these assays?
Kir21 inh: -0.04; hERG rescue: -3; KCNK3 block: inactive; KCNQ1 pot: inactive; KCNK9 inh: inactive; KCNQ1 block: inactive

How did COCCCn1c(=O)c2ccccc2n(Cc2ccc(C)cc2)c1=O do in these assays?
Kir21 inh: -0.82; hERG rescue: -9; KCNK3 block: inactive; KCNQ1 pot: inactive; KCNK9 inh: -7.7*; KCNQ1 block: inactive

How did c1ccc(-c2cc3ccccc3[nH]2)cc1 do in these assays?
Kir21 inh: 2; hERG rescue: -11; KCNK3 block: inactive; KCNQ1 pot: inactive; KCNK9 inh: inactive; KCNQ1 block: inactive

How did COc1ccc(OC)c(NC(=O)C(=O)NNC(=O)C23CC4CC(CC(C4)C2)C3)c1 do in these assays?
Kir21 inh: 0.01; hERG rescue: 65*; KCNK3 block: inactive; KCNQ1 pot: 10*; KCNK9 inh: inactive; KCNQ1 block: inactive

What do the screens show for `CCCc1c(C)nc2c(OC)cccc2c1SCC(=O)O`?
Kir21 inh: -3; hERG rescue: 4.7*; KCNK3 block: inactive; KCNQ1 pot: inactive; KCNK9 inh: inactive; KCNQ1 block: inactive

What do the screens show for `Cc1ccc(CN(C)C(=O)COc2ccc(S(=O)(=O)N3CCCC3)cc2[N+](=O)[O-])c(C)c1`?
KCNK3 block: inactive

Results for O=C1CCC(C(=O)N2CCCC(N3CCN(c4cccc(C(F)(F)F)c4)CC3)C2)=NN1 (configuration not stated) ?
Kir21 inh: 1.1; hERG rescue: -4; KCNK3 block: inactive; KCNQ1 pot: inactive; KCNK9 inh: inactive; KCNQ1 block: inactive

How did O=C(CSc1nnc(-c2ccccc2O)o1)N1CCCCC1 do in these assays?
Kir21 inh: 0.9; hERG rescue: -12; KCNK3 block: inactive; KCNQ1 pot: inactive; KCNK9 inh: inactive; KCNQ1 block: inactive

What do the screens show for `CNS(=O)(=O)c1ccc2c(c1)C(=O)c1cc(S(=O)(=O)NC)ccc1CC2`?
KCNK3 block: inactive

Results for O=C(CNC(=O)C12CC3CC(CC(C3)C1)C2)OCc1cc(=O)n2cc(Br)ccc2n1 ?
Kir21 inh: -0.45; hERG rescue: 6.1*; KCNK3 block: inactive; KCNQ1 pot: inactive; KCNK9 inh: inactive; KCNQ1 block: inactive

How did O=C1CCCC2=C1C(c1ccsc1)CC(=O)N2c1ccccc1F (configuration not stated) do in these assays?
Kir21 inh: 1.4; hERG rescue: -10; KCNK3 block: inactive; KCNQ1 pot: inactive; KCNK9 inh: inactive; KCNQ1 block: inactive

How did CCCNC(=O)c1nnsc1S(=O)c1ccc(Cl)cc1 (configuration not stated) do in these assays?
Kir21 inh: -6.1*; hERG rescue: -13; KCNK3 block: inactive; KCNQ1 pot: inactive; KCNK9 inh: inactive; KCNQ1 block: inactive

How did CC(C)CCNC(=O)C12CN(Cc3ccccc3)CC1C(c1ccc([N+](=O)[O-])cc1)=NO2 (configuration not stated) do in these assays?
Kir21 inh: 0.95; hERG rescue: -10; KCNK3 block: inactive; KCNQ1 pot: inactive; KCNK9 inh: inactive; KCNQ1 block: inactive

Results for OC1(C#CCCN2CCCCC2)c2ccccc2-c2ccccc21 ?
Kir21 inh: 0.06; hERG rescue: 3; KCNK3 block: inactive; KCNQ1 pot: inactive; KCNK9 inh: inactive; KCNQ1 block: inactive

What do the screens show for `Fc1ccc([C@@H]2CCNC[C@H]2COc2ccc3c(c2)OCO3)cc1`?
Kir21 inh: -6.5*; hERG rescue: -6; KCNK3 block: inactive; KCNQ1 pot: inactive; KCNK9 inh: inactive; KCNQ1 block: inactive
